Compound activity as filed in PubChem BioAssay.
CYP2C9 activ – CYP2C9 (human) activation; P11712; recombinant CYP2C9, luciferin-H conversion, luminescence; hits give high values; factor 1 = untreated enzyme, 0 = blocked; activation factor at 5 µM; 1.4% of 96,000 active; AID 1024;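 active = activation factor of 2 or more for CYP2C9 at a 5 µM dose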;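 note: 0 = sulfaphenazole-blocked wells and 1 = vehicle-only wells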
CYP2C19 inh – blocks human cytochrome P450 2C19 | P33261 | 21% of 96,000 active | CYP2C19 Supersomes, luciferin-H EGE luminescence, 30 min | inhibition, % at 5 µM;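 active = CYP2C19 inhibition above a set limit at 5 µM in the primary screen, cut at about 50% in these data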;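 note: plate controls were negative control wells for no effect and 2.5 mM tranylcypromine positive control for full effect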
Target sequence (P33261 whole entry, looked up): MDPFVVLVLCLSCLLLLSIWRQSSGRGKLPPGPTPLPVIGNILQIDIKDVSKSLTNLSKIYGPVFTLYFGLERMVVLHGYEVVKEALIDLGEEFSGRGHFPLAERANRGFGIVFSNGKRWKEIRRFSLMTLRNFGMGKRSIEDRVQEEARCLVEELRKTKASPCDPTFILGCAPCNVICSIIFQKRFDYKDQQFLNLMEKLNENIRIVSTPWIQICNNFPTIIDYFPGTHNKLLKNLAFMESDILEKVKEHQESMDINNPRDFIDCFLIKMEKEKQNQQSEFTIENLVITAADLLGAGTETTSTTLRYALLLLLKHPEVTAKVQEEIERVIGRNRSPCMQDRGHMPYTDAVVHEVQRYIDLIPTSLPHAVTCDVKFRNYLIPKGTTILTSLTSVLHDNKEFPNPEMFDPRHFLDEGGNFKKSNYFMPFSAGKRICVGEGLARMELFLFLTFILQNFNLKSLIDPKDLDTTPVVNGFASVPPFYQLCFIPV
HIV Rev-RRE inh – HIV Rev-RRE protein-RNA interaction inhibition; P05866; Rev peptide-RRE RNA binding, FRET; inhibition, % at 8 µM; 0.79% of 97,000 active; AID 704;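 active = inhibition above the screen-wide mean plus 3 SD, cut at about 35% in these data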;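 note: 0% = median DMSO wells and 100% = median Neomycin B control wells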
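Test system: Cy5-tagged RRE RNA duplex with fluorescein-tagged Rev peptide; Probe or stimulus: labelled Rev peptide; Schedule: 5 min preincubation and 15 min binding, 25 °C; Signal: FRET fluorescence readout; Evaluation: % inhibition from 671/540 nm acceptor-to-donor ratio, scaled between controls; Control set: DMSO and neomycin B.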
CYP2C9 inh – blocks human cytochrome P450 2C9; AID 777; 20% of 96,000 active; P11712; inhibition, % at 5 µM; CYP2C9 Supersomes, luciferin-H conversion, luminescence;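 active = blocking of liver enzyme CYP2C9 beyond about 50% at 5 µM, limit read from the data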
CYP2C19 act – increases human CYP2C19 enzyme activity | recombinant CYP2C19, luciferin-H EGE luminescence; hits give high values; 0 = fully inhibited enzyme, 1 = untreated enzyme | activation factor at 5 µM | 96,000 tested, under 10 active | AID 1025;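 active = activation factor of at least 2 at 5 µM in the primary screen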;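 note: 0 = wells with 2.5 mM tranylcypromine and 1 = vehicle-only wells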
Cav32 inh – inhibitors of human Cav3.2 T-type calcium channel; Cav3.2-expressing cells, Fluo-4 calcium fluorescence FDSS; hits give low values; B-score at 10 µM; AID 449739; 4% of 100,000 active; O95180;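 active = single-dose well whose peak fluorescence ratio is a statistical outlier from its plate by either plate-standardised score or position-corrected B-score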
Starred values were filed as active, the others as inactive; / = no result given. Only some compounds are listed: those with a hit (about 27% of all), similar ones and a draw of the others.

SMILES	CYP2C9 activ	CYP2C19 inh	HIV Rev-RRE inh	CYP2C9 inh	CYP2C19 act	Cav32 inh
Cc1ccc(C)c(NS(=O)(=O)c2cc(C(=O)NCCC3=CCCCC3)ccc2C)c1	0.8	-5	3	24	1.1	-1.9
CC(C)NC(=S)Nc1ccc(Oc2ccccc2)cc1	0.6	72*	-2	40	0.3	-4.7*
COCCNS(=O)(=O)c1ccc(-c2ccc(C)cc2)cc1	0.1	74*	3	93*	0.3	-0.42
CCO[C@H]1OC(C(=O)O)=C[C@@H](C)[C@@H]1CCCO	/	/	/	/	/	0.67
CC(=O)c1cccc(NC(=O)NCc2ccco2)c1	0.6	30	3	41	0.7	0.19
COc1ccc(-c2csc(NC(=O)C3CCCCN3S(=O)(=O)c3ccccc3)n2)cc1 (stereo unspecified)	0.1	39	9	88*	0.6	-6.2*
CC(CC(=O)Nc1nncs1)c1ccccc1 (stereo unspecified)	/	/	5	/	/	-0.52
CCc1ncc(C(O)c2cccc(OC)c2OC)n1C (stereo unspecified)	0.9	0	2	12	1	0.82
CCOC(=O)Cc1csc(NC(=O)C(C)(C)CC)n1	0.6	14	2	43	0.9	0.27
Cc1ccc(-c2nnc3ccc(SCC(=O)Nc4cc(C)on4)nn23)cc1	0.5	-7	2	50*	1.1	0.31
Cc1noc(C)c1S(=O)(=O)Nc1ccc(C(=O)N2CCN(c3cccc(Cl)c3)CC2)cc1	0.2	-6	6	79*	1.1	-2.4
CN1CCN(c2ccc(Cl)cc2NS(=O)(=O)c2ccccc2Cl)CC1	0.8	19	0	17	0.8	0.52
COc1ccc(C2CC(=O)C(C=NCCN3CCN(C(C)=O)CC3)=C(O)C2)cc1OC (stereo unspecified)	1.1	-4	/	-6	1	/
O=C1CSC(c2cccs2)N1c1ccccc1 (stereo unspecified)	0.8	55*	2	21	0.5	-2.7
CN1CCN(CC#CCn2c3ccccc3c3ccccc32)CC1	1.4	59*	2	-38	0.4	0.17
O=C(Nc1ccc2oc(=O)ccc2c1)c1ccco1	0.8	24	3	23	0.8	-0.0076
CC(=O)c1cccc(NC(=O)COc2ccccc2)c1	0.4	74*	9	57*	0.3	0.13
CCCCCC1CC(CC(=O)O)C(=O)O1 (stereo unspecified)	0.9	17	10	11	0.8	-0.078
CCn1cc(C(=O)Nc2nnc(C)s2)c(=O)c2cc(F)c(N3CCN(C(=O)c4ccco4)CC3)cc21	/	/	3	/	/	/
COc1ccccc1OCC(=O)Nc1oc(-c2ccccc2)c(-c2ccccc2)c1C#N	0.1	34	2	85*	0.7	-6.9*
CC1CN(C(=O)c2cc3ccccc3oc2=O)CC(C)O1 (stereo unspecified)	1.8	-1	/	-79	1	1.3
c1ccc(-c2nnc(-c3ccncc3)o2)cc1	1.1	76*	5	-7	0.2	-0.15
Cc1cccc(N(CC(=O)NCC2CCCO2)C(=O)CCC(=O)Nc2cc(C)on2)c1 (stereo unspecified)	0.5	34	/	52*	0.7	-0.69
Cc1nn(-c2ccccc2)c2sc(C(=O)C(C#N)c3ccccn3)cc12 (stereo unspecified)	0.6	9	/	37	0.9	/
CCOC(=O)N1CCN(C(=O)c2oc(=O)c3ccccc3c2-c2ccc(C)cc2)CC1	0.4	60*	8	59*	0.4	-1.4
CC(C)n1cc(/C=C2/SC(=O)N(CC(=O)N3CCCC3)C2=O)c2ccccc21	0.8	14	-5	19	0.9	0.82
CC(=O)N(CN1C(=O)c2ccccc2C1=O)c1ccccc1	0.7	59*	-2	29	0.4	0.76
Cc1cc(C)c(N2C(=NC(=O)CCCC(=O)O)SC3CS(=O)(=O)CC32)c(C)c1 (stereo unspecified)	1.1	-6	6	-8	1.1	0.72
COc1ccc(NC(=O)C(c2ccc(C)cc2)N(C)C(=O)c2cnccn2)cc1 (stereo unspecified)	0.5	52*	/	53*	0.5	-0.71
Cc1csc(SCC(=O)Nc2ccc(S(=O)(=O)N3CCCC3)cc2)n1	0.1	65*	4	94*	0.4	0.23
